Hits are enriched below; roughly 0.77% of the tested compounds scored in any of these assays.
mIAP act – mouse IAP activation. muIAP, CDP-Star luminescence, 30 min; active compounds read high; 1 = vehicle-only enzyme signal, 0 = enzyme-free wells. activation factor at 10 µM. 330,000 tested, 0.24% active. AID 2805;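 active = activation factor of at least 2 at 20 µM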
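also added = chemiluminescent substrate CDP-Star | test system = mouse IAP enzyme | signal = chemiluminescence readout | compound = DMSO-dissolved test compounds | incubation = 30 min at room temperature | benchmarks = DMSO wells, no-enzyme wells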
hIAP inh – blocks human intestinal alkaline phosphatase | inhibition, % at 10 µM | purified IAP, CDP-Star luminescence, 30 min | AID 2544 | 330,000 tested, 0.12% active | P09923;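 active = inhibition reaching a set limit with compound at 10 µM in the primary screen, cut at about 35% in these data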;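 note: plate controls were DMSO wells with enzyme for no effect and no-enzyme buffer wells for full effect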
Target sequence (P09923 whole entry, looked up): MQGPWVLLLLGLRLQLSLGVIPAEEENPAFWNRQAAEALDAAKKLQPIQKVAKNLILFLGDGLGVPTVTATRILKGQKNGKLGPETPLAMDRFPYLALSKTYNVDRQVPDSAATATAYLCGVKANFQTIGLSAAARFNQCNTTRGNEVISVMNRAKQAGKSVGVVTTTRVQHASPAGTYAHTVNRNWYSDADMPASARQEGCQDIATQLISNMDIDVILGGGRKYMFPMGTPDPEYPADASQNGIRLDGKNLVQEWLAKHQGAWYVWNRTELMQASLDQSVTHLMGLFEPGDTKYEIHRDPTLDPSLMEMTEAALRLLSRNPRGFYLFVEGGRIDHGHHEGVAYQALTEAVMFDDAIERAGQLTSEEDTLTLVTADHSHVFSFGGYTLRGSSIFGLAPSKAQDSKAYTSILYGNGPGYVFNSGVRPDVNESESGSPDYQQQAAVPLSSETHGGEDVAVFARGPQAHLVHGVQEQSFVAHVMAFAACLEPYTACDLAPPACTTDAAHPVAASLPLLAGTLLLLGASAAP
bIAP act – intestinal alkaline phosphatase (bovine) activation; purified bovine IAP, CDP-star luminescence, 30 min; active compounds read high; fold of DMSO-control signal, blank-subtracted; activation factor at 20 µM; 200,000 tested, 0.17% active;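 active = activation factor of 2 or more at 20 µM, a signal rise over negative controls twice the positive control's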
bIAP inh – intestinal alkaline phosphatase (bovine) inhibition. inhibition, % at 20 µM. purified bovine IAP, CDP-star luminescence, 30 min. 190,000 tested, under 10 active;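 active = over 50% inhibition of intestinal alkaline phosphatase at 20 µM in the single-dose screen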
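Incubation: 30 min reaction at room temperature / Material: purified bovine intestinal alkaline phosphatase (IAP) enzyme / Input: enzyme at 1/65,000,000 dilution / Dosing: 20 µM single dose / Signal: CDP-star luminescence signal / Reagent: CDP-star chemiluminescent phosphatase substrate, 30 µM final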
mIAP inh – mouse IAP inhibition | purified mouse IAP, CDP-Star luminescence, 30 min | inhibition, % at 10 µM | 330,000 tested, 0.2% active | AID 2806;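 active = inhibition of at least 40% at 10 µM in the primary screen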;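 note: plate controls were DMSO with enzyme for no effect and no enzyme wells for full effect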
hIAP act – human IAP activation. P09923. purified human IAP, CDP-Star luminescence, 30 min; active compounds read high; 1 = vehicle-only enzyme, 0 = enzyme-free background. activation factor at 10 µM. 330,000 tested, 0.16% active. AID 2524;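 active = activation factor of the enzyme at least 2-fold when tested at 20 µM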
Active calls of the source: *; i = inactive; x = no result shown.

SMILES | mIAP act | hIAP inh | bIAP act | bIAP inh | mIAP inh | hIAP act
C#CCOCCOCCOCCNc1nc(N2CCN(C(=O)CCCCCCCCCCNC(=O)[C@H](CO)n3cc(CCCSC)nn3)CC2)nc(N2CCN(C(=O)CCCCCCCCCCNC(=O)[C@H](CCCCN)n3cc(CCO)nn3)CC2)n1 | 1.36 | 4.3 | x | x | -35.8 | 0.957
COc1cc(CNCCc2c[nH]c3ccccc23)ccc1OCc1ccc(F)cc1 | 0.93 | 14.6 | 2.9* | -187.0 | 7.1 | 0.854
O=C(NCC1CCN(Cc2cccc(Cl)c2)CC1)Nc1ccc(Cl)cc1 | 3.1* | -41.7 | x | x | -210.5 | 1.42
O=C(Nc1ccc2c(c1)CCC2)Nc1ccccc1F | 2.02* | -18.5 | x | x | -101.5 | 1.19
CC(=O)NCc1ccc(C(=O)CSc2nnc(C3CC3)n2C2CC2)cc1 | 1.01 | 4.8 | x | x | -0.8 | 0.952
CC1=C(C)Cc2c(OC(=O)c3ccccc3)ccc(OC(=O)c3ccccc3)c2C1 | 1.03 | 1.1 | x | x | -3.3 | 0.989
CN(CC(=O)Nc1c(Cl)cccc1Cl)C(=O)Cn1[nH]c(=O)c2ccccc2c1=O | 0.897 | 11.6 | x | x | 10.3 | 0.884
Cc1ccccc1-c1cc(C(=O)NCc2cccc(Br)c2)n(CC2CC(c3cccnc3)=NO2)n1 (stereo not drawn) | 2* | -4.1 | x | x | -100.0 | 1.04
COc1ccc(C)cc1NC(=O)CCS(=O)(=O)c1cc2c(cc1Cl)NC(=O)CO2 | 1.04 | 17.2 | x | x | -3.8 | 0.828
CCNC(=O)C1CCCN1C(=O)C(CCCN=C(N)N)NC(=O)C(CC(C)C)NC(=O)C(Cc1cn(Cc2ccccc2)cn1)NC(=O)C(Cc1ccc(O)cc1)NC(=O)C(CO)NC(=O)C(Cc1c[nH]c2ccccc12)NC(=O)C(Cc1cnc[nH]1)NC(=O)C1CCC(=O)N1 (stereo not drawn) | 1.46 | -45.4 | x | x | -45.7 | 1.45
Cc1ccc(C(O)c2nc3ccccc3n2C(C)C)cc1 (stereo not drawn) | 1.03 | 2.6 | 2.5* | -149.2 | -2.9 | 0.974
Cc1ccc(S(=O)(=O)Nc2cccc(/C=C/C(=O)O)c2)cc1 | 1.04 | -3.4 | 1 | 2.3 | -4.5 | 1.03
O=C(Nc1ccccc1C(=O)NC(Cc1ccccc1)C(=O)NC1CCCCCC1)c1ccccc1 (stereo not drawn) | 2.29* | 5.7 | 1.1 | -5.7 | -129.4 | 0.943
O=C(NCCN1CCN(C(=O)c2ccc([N+](=O)[O-])cc2)CC1)C(=O)NCc1ccccc1 | 0.969 | 0.9 | x | x | 3.1 | 0.991
COCCN(C(=O)Cc1cccs1)C(C(=O)NCc1ccc(OC)cc1)c1ccc(C(C)C)cc1 (stereo not drawn) | 1.24 | -13.1 | 2.1* | -114.8 | -23.7 | 1.13
Cc1c(C(=O)Nc2ccccc2[N+](=O)[O-])csc1-c1ccccc1 | 0.907 | 13.0 | 3.7* | -266.2 | 9.3 | 0.87
CCN(CC)c1ccc2cc(-c3nc4ccccc4n3C)c(=O)oc2c1 | x | x | 2.6* | -157.8 | x | x
Cc1ccccc1CN1CCC(CNC(=O)Nc2ccc(F)cc2F)CC1 | 1.38 | -15.5 | x | x | -37.9 | 1.16
CC(C)N(Cc1nc2ccccc2[nH]1)C(C)C | 1.01 | 9.1 | 1 | 2.9 | -1.1 | 0.909
COc1ccc(OC)c(C(=O)NC(CC(N)=O)c2ccc(NCc3ccc(F)c(F)c3)c([N+](=O)[O-])c2)c1 (stereo not drawn) | 0.515 | 8.5 | x | x | 48.5* | 0.915
COc1ccccc1NC(=S)NCc1ccc(Cl)cc1 | 1.14 | 14.7 | x | x | -13.6 | 0.853
C[C@H]1C(c2ccc(F)cc2)=NN(c2ccccc2)[C@@H]1CO | 1.59 | x | x | x | -59.4 | x
CN(CC(=O)Nc1cccc(S(=O)(=O)N2CCOCC2)c1)CC(=O)Nc1ccc(Cl)c(C(F)(F)F)c1 | 1.04 | 5.8 | x | x | -4.1 | 0.942
COc1ccc(C(=O)NNC(=O)c2ccc3ccccc3n2)cc1 | 0.867 | -47.6 | x | x | 13.3 | 1.48
Cc1ccc(NC(=O)C(Cc2ccccc2)NC(=O)OCc2ccccc2)cc1C (stereo not drawn) | 2.11* | -7.0 | 1 | -3.2 | -110.7 | 1.07
SMILES | mIAP act | hIAP inh | bIAP act | bIAP inh | mIAP inh | hIAP act
O=C(Nc1nc2ccccc2s1)c1cnccn1 | 0.972 | -24.0 | 1 | -4.0 | 2.8 | 1.24
CCc1ccc(NC(=O)Nc2cccc(OC)c2)cc1 | 2.51* | -1.6 | 0.9 | 5.9 | -151.3 | 1.02
C#CCOc1c(/C=C\c2nc(O)c([N+](=O)[O-])c(=O)[nH]2)cc(Br)cc1OC | 0.946 | -5.9 | x | x | 5.4 | 1.06
Cc1ccc(-n2c(C)cc(/C=C3/SC(=O)N(CC(=O)N4CCOCC4)C3=O)c2C)nc1 | 0.919 | 1.3 | x | x | 8.1 | 0.987
CN(CC(=O)Nc1ccc(N2CCOCC2)cc1)C(=O)CSc1ccc(F)cc1 | 0.985 | 4.4 | x | x | 1.5 | 0.956
CCN(C1CCCCC1)S(=O)(=O)c1cc2c3c(c1)CCN3C(=O)CC2 | 0.97 | 3.8 | x | x | 3.0 | 0.962
Cc1cc(C)nc(N2CCCC(C(=O)Nc3nc4ccc(S(C)(=O)=O)cc4s3)C2)n1 (stereo not drawn) | 0.961 | 6.6 | 5.3* | -430.5 | 3.9 | 0.934
O=C(NCc1cccc2ccccc12)Nc1ccccc1 | 2* | -13.4 | 0.9 | 6.4 | -100.4 | 1.13
CCOc1ccc2nc(NCCCNC(=O)c3cc(OC)c(OC)c(OC)c3)c(C#N)cc2c1 | 2.01* | -71.9 | x | x | -100.9 | 1.72
Cc1ccc(CSCc2nc3ccccc3[nH]2)cc1 | x | x | 2.3* | -130.6 | x | x
O=C(Nc1cccc(Cl)c1)N1CCN(C2c3ccccc3-c3ccccc32)CC1 | 2.09* | 15.5 | x | x | -109.0 | 0.845
CC12CCC(C/C1=N/OC(=O)c1cccc([N+](=O)[O-])c1)C2(C)C (stereo not drawn) | 0.937 | -3.0 | 1 | 2.8 | 6.3 | 1.03
O=C(Nc1cc(Cl)cc(Cl)c1)C(c1ccccc1)N1CCCCC1 (stereo not drawn) | 2.98* | -11.8 | 1 | 4.6 | -197.8 | 1.12
S=C(NCC1CCCCC1)Nc1cccnc1 | 1.01 | 10.6 | 0.9 | 5.3 | -1.3 | 0.894
COc1ccc(N2CSC3=C(C#N)C(c4cccs4)CC(=O)N3C2)cc1 (stereo not drawn) | 0.563 | 23.8 | 1.1 | -10.2 | 43.7* | 0.762
O=C1CCc2cc(S(=O)(=O)Nc3ccccc3)ccc2N1 | 1.01 | -7.9 | x | x | -1.5 | 1.08
Cc1ccc(NC(=O)COC(=O)c2ccc(CN3CCCC3=O)cc2)cc1C | 0.944 | 0.4 | x | x | 5.6 | 0.996
CCOc1ccc2oc(C(=O)NCc3ccccc3CN3CCCC3)c(C)c2c1 | 1.05 | 14.0 | x | x | -5.4 | 0.86
COc1cccc(NC(=O)Nc2cc(C(=O)O)ccc2C)c1 | 1.02 | 4.1 | 0.9 | 9.0 | -2.3 | 0.959
COC(=O)c1cccc(NC(=O)Nc2ccc(Cl)cc2)c1 | 2.23* | 0.1 | x | x | -123.3 | 0.999
Cc1cccc2nc(CSc3nc4ccccc4[nH]3)cn12 | 0.901 | 8.4 | 2.6* | -155.3 | 9.9 | 0.916
COc1ccc(NC(=S)NNC(=O)CCn2cc([N+](=O)[O-])cn2)cc1 | 0.944 | -106.5 | 1.3 | -31.4 | 5.6 | 2.06*
